# ChEMBL document CHEMBL1134641, “Progress toward the development of a safe and effective agent for treating reentrant cardiac arrhythmias: synthesis and evaluation of ibutilide analogues with enhanced metabolic stability and diminished proarrhythmic potential” (2001)
# How the values were obtained:
# Canis familiaris [1] = assay: Number of canine in which ventricular fibrillation (VF) was observed in PES-induced arrhythmias at an cumulative intravenous dose of 0.72 uM/kg; assay type: functional, Canis lupus familiaris, Cardiac ventricle
# Method in brief: (§1)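 Male mongrel dogs (16-22 kg) with LAD ligated in two stages, studied 24 h later. Programmed electrical stimulation at baseline and 15 min after each iv dose in saline (cumulative 0.24, 0.72, 2.4 µmol/kg). Saline controls then received a single 2.4 µmol/kg iv dose. Responses scored as NI (≤15 beats), NSVT (>15 beats, ends within 30 s), SVT (>30 s, needing pacing or cardioversion) or VF. A positive response was repeated.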
# Canis familiaris [2] = assay: QT interval measured in canine 24-h Infarction model at an cumulative intravenous dose of 0.24 uM/kg; assay type: functional, Canis lupus familiaris
# Method in brief: (§2)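 Dogs 24 h after two-stage LAD ligation. Compound in saline given iv in sequential doses (cumulative 0.24, 0.72, 2.4 µmol/kg); saline controls then given a single 2.4 µmol/kg iv dose. HR, IVR, BP, QT, spontaneous arrhythmias/min, ERPs and MAPD90 measured at baseline and 15 min after each dose. Means ± SEM, paired t-test, p≤0.05.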
# Canis familiaris [3] = assay: Atrial MAPD90 measured in canine 24-h Infarction model at an cumulative intravenous dose of 0.24 uM/kg; assay type: functional, Canis lupus familiaris, Cardiac atrium
# Method in brief: (§3)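 Male mongrel dogs (16-22 kg) with LAD permanently ligated in two stages; studied 24 h later. […] given IV in sequential doses to cumulative 0.24, 0.72, 2.4 µmol/kg. Saline controls (n=8) received vehicle, then a single IV 2.4 µmol/kg dose at the end. Measurements taken at baseline and 15 min after each dose. Means ± SEM, paired t-test, p ≤ 0.05.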
# Canis familiaris [4] = assay: Ventricular MAPD90 measured in canine 24-h Infarction model at an cumulative intravenous dose of 0.24 uM/kg; assay type: functional, Canis lupus familiaris, Heart; method in brief: as §2
# Canis familiaris [5] = assay: Atrial MAPD90 measured in canine 24-h Infarction model at a single intravenous dose of 2.4 uM/kg; assay type: functional, Canis lupus familiaris, Cardiac atrium; method in brief: as §3
# Canis familiaris [6] = assay: Blood pressure measured in canine 24-h Infarction model at an cumulative intravenous dose of 0.24 uM/kg; assay type: functional, Canis lupus familiaris; method in brief: as §3
# Canis familiaris [7] = assay: Idioventricular heart rate (IVR) measured in canine 24-h Infarction model at an cumulative intravenous dose of 2.4 uM/kg; assay type: functional, Canis lupus familiaris; method in brief: as §3
# Canis familiaris [8] = assay: Atrial effective refractory period (AERP) measured in canine just after inducing atrial flutter (AFL) termination by the compound at a dose of 9.6 uM/kg; assay type: functional, Canis lupus familiaris, Heart
# Canis familiaris [9] = assay: Number of canine in which nonsustained ventricular tachycardia (NSVT) was observed in PES-induced arrhythmias at an single intravenous dose of 2.4 uM/kg; assay type: functional, Canis lupus familiaris, Cardiac ventricle; method in brief: as §1
# Canis familiaris [10] = assay: Idioventricular heart rate (IVR) measured in canine 24-h Infarction model at an cumulative intravenous dose of 0.24 uM/kg; assay type: functional, Canis lupus familiaris; method in brief: as §3
# Canis familiaris [11] = assay: QT interval measured in canine 24-h Infarction model at an cumulative intravenous dose of 0.72 uM/kg; assay type: functional, Canis lupus familiaris; method in brief: as §2
# Canis familiaris [12] = assay: QT interval measured in canine just after inducing atrial flutter (AFL) termination by the compound at a dose of 4.8 uM/kg; assay type: functional, Canis lupus familiaris, Heart
# Method in brief: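 Conscious, sling-restrained dogs with chronically implanted electrodes, studied after 2 weeks of recovery. Sustained AFL (>5 min) induced. Compound in saline given iv every 5 min to cumulative 0.024-12.0 µmol/kg. At AFL termination, HR, QT (paced cycle length 300 ms), AERP and VERP measured. Measurements then taken 3 min after each further dose. Significance p≤0.05 vs baseline.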
# Canis familiaris [13] = assay: Heart Rate measured in canine just after inducing atrial flutter (AFL) termination by the compound at a dose of 7.2 uM/kg; assay type: functional, Canis lupus familiaris
# Canis familiaris [14] = assay: Heart rate measured in canine 24-h Infarction model at an cumulative intravenous dose of 0.24 uM/kg; assay type: functional, Canis lupus familiaris; method in brief: as §3
# Canis familiaris [15] = assay: Number of canine in which nonsustained ventricular tachycardia (NSVT) was observed in PES-induced arrhythmias at an cumulative intravenous dose of 2.4 uM/kg; assay type: functional, Canis lupus familiaris, Cardiac ventricle; method in brief: as §1
# Canis familiaris [16] = assay: QT interval measured in canine 24-h Infarction model at an cumulative intravenous dose of 2.4 uM/kg; assay type: functional, Canis lupus familiaris; method in brief: as §2
# Canis familiaris [17] = assay: Heart Rate measured in canine just after inducing atrial flutter (AFL) termination by the compound at a dose of 9.6 uM/kg; assay type: functional, Canis lupus familiaris
# Canis familiaris [18] = assay: Heart rate measured in canine 24-h Infarction model at an cumulative intravenous dose of 2.4 uM/kg; assay type: functional, Canis lupus familiaris; method in brief: as §3
# Canis familiaris [19] = assay: Number of canine in which arrhythmias could not be induced at an cumulative intravenous dose of 2.4 uM/kg; assay type: functional, Canis lupus familiaris; method in brief: as §1
# Canis familiaris [20] = assay: Atrial effective refractory period (AERP) measured in canine just after inducing atrial flutter (AFL) termination by the compound at a dose of 0.6 umol/kg; assay type: functional, Canis lupus familiaris, Heart
# Canis familiaris [21] = assay: Number of canine in which arrhythmias could not be induced at an cumulative intravenous dose of 0.24 uM/kg; assay type: functional, Canis lupus familiaris; method in brief: as §1
# Canis familiaris [22] = assay: Ventricular effective refractory period ([…]) measured in canine just after inducing atrial flutter (AFL) termination by the compound at a dose of 0.24 umol/kg; assay type: functional, Canis lupus familiaris, Heart
# Method in brief: (§4)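 Conscious dogs, loosely restrained in a sling, with exteriorized electrode leads, studied 2 weeks after instrumentation. AFL was induced and counted as sustained if it lasted 5 min. Compound in saline given intravenously every 5 min to cumulative 0.024-12.0 µmol/kg. VERP was measured at AFL termination and 3 min after each dose. Results are means ± SEM versus baseline, p ≤ 0.05.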
# Canis familiaris [23] = assay: Blood pressure measured in canine 24-h Infarction model at an cumulative intravenous dose of 0.72 uM/kg; assay type: functional, Canis lupus familiaris; method in brief: as §3
# Canis familiaris [24] = assay: Heart rate measured in canine 24-h Infarction model at a single intravenous dose of 2.4 uM/kg; assay type: functional, Canis lupus familiaris; method in brief: as §3
# Canis familiaris [25] = assay: Atrial effective refractory period (AERP) measured in canine just after inducing atrial flutter (AFL) termination by the compound at a dose of 1.2 uM/kg; assay type: functional, Canis lupus familiaris, Heart
# Canis familiaris [26] = assay: Blood pressure measured in canine 24-h Infarction model at an cumulative intravenous dose of 2.4 uM/kg; assay type: functional, Canis lupus familiaris; method in brief: as §3
# Canis familiaris [27] = assay: Number of canine in which ventricular fibrillation (VF) was observed in PES-induced arrhythmias at an cumulative intravenous dose of 2.4 uM/kg; assay type: functional, Canis lupus familiaris, Cardiac ventricle; method in brief: as §1
# Canis familiaris [28] = assay: Atrial MAPD90 measured in canine 24-h Infarction model at an cumulative intravenous dose of 0.72 uM/kg; assay type: functional, Canis lupus familiaris, Cardiac atrium; method in brief: as §3
# Canis familiaris [29] = assay: Number of canine in which nonsustained ventricular tachycardia (NSVT) was observed in PES-induced arrhythmias at an cumulative intravenous dose of 0.72 uM/kg; assay type: functional, Canis lupus familiaris, Cardiac ventricle; method in brief: as §1
# Canis familiaris [30] = assay: Number of canine in which ventricular fibrillation (VF) was observed in PES-induced arrhythmias at an cumulative intravenous dose of 0.24 uM/kg; assay type: functional, Canis lupus familiaris, Cardiac ventricle; method in brief: as §1
# Canis familiaris [31] = organism: Canis familiaris; assay: Ventricular effective refractory period ([…]) measured in canine just after inducing atrial flutter (AFL) termination by the compound; assay type: functional, Canis lupus familiaris, Heart; method in brief: as §4
# Canis familiaris [32] = assay: Atrial effective refractory period (AEPR) measured in canine 24-h Infarction model at an cumulative intravenous dose of 0.72 uM/kg; assay type: functional, Canis lupus familiaris, Cardiac atrium; method in brief: as §3
# Canis familiaris [33] = assay: Number of canine in which sustained ventricular tachycardia (SVT) was observed in PES-induced arrhythmias at an cumulative intravenous dose of 0.24 uM/kg; assay type: functional, Canis lupus familiaris, Cardiac ventricle; method in brief: as §1
# Canis familiaris [34] = assay: Ventricular effective refractory period ([…]) measured in canine just after inducing atrial flutter (AFL) termination by the compound at a dose of 1.2 uM/kg; assay type: functional, Canis lupus familiaris, Heart; method in brief: as §4
compound,measurement,setting,value
CCN(CCCCCC(C)(C)F)CCC[C@H](O)c1ccc(NS(C)(=O)=O)cc1.O=C(O)/C=C/C(=O)O,No. of canine,Canis familiaris [1],0
same,QT interval,Canis familiaris [2],211 ms
same,Atrial MAPD90,Canis familiaris [3],148 ms
same,Ventricular MAPD90,Canis familiaris [4],162 ms
same,Atrial MAPD90,Canis familiaris [5],209 ms
same,BP,Canis familiaris [6],112 mmHg
same,IVR,Canis familiaris [7],124 beats min-1
same,AERP,Canis familiaris [8],165 ms
same,No. of canine,Canis familiaris [9],0
same,IVR,Canis familiaris [10],138 beats min-1
same,QT interval,Canis familiaris [11],218 ms
same,QT interval,Canis familiaris [12],207 ms
same,HR,Canis familiaris [13],127 beats min-1
same,HR,Canis familiaris [14],155 beats min-1
same,No. of canine,Canis familiaris [15],1
same,QT interval,Canis familiaris [16],240 ms
same,HR,Canis familiaris [17],114 beats min-1
same,HR,Canis familiaris [18],135 beats min-1
same,No. of canine,Canis familiaris [19],10
same,AERP,Canis familiaris [20],153 ms
same,No. of canine,Canis familiaris [21],8
same,VERP,Canis familiaris [22],142 ms
same,BP,Canis familiaris [23],115 mmHg
same,HR,Canis familiaris [24],127 beats min-1
same,AERP,Canis familiaris [25],160 ms
same,BP,Canis familiaris [26],119 mmHg
same,No. of canine,Canis familiaris [27],0
same,Atrial MAPD90,Canis familiaris [28],146 ms
same,No. of canine,Canis familiaris [29],0
same,No. of canine,Canis familiaris [30],0
same,VERP,Canis familiaris [31],138 ms
same,AERP,Canis familiaris [32],166 ms
same,No. of canine,Canis familiaris [33],1
same,VERP,Canis familiaris [34],144 ms
